Assay results taken from ChEMBL document CHEMBL3525921, “Metabolic pathways of inhaled glucocorticoids by the CYP3A enzymes” (Drug Metab Dispos, 2013).

Experiments:
Type in all cases: ADME
[1] = target: Cytochrome P450 3A5 (Homo sapiens, UniProt P20815); experiment: Drug level of the compound assessed as recombinant CYP3A5 (unknown origin)-mediated metabolite formation treated with budesonide by MS/MS analysis; details: recombinant enzyme
Outline: (§1)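 Metabolite profiling used 50 pmol recombinant P450 (with reductase and cytochrome b5) and 100 μM substrate in 30 mM potassium phosphate (pH 7.4). Reactions were started with 1.3 mM NADPH at 37°C, with no-NADPH negative controls. They were stopped with cold acetonitrile, deproteinized by centrifugation, and metabolites were extracted on C-18 cartridges for MS analysis.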

[2] = target: Cytochrome P450 3A7 (Homo sapiens, UniProt P24462); experiment: Drug level of the compound assessed as recombinant CYP3A7 (unknown origin)-mediated metabolite formation treated with budesonide by MS/MS analysis; details: recombinant enzyme; outline: as §1
Sequence of Cytochrome P450 3A7 (P24462 whole entry): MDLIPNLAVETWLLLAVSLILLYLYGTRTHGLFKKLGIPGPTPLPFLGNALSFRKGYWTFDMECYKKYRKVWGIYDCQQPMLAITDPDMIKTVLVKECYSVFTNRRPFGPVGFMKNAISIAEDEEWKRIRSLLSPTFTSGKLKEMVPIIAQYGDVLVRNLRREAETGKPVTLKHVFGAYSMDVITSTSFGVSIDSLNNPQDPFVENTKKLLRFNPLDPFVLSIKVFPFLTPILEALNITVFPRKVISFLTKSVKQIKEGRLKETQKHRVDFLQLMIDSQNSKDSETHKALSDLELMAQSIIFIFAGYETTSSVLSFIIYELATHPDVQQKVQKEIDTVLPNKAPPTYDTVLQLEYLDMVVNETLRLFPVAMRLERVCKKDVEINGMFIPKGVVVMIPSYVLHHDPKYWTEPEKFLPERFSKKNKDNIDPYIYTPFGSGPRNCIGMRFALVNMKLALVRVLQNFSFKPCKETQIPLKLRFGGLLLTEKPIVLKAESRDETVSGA

[3] = target: T1, Cytochrome P450 3A4 (Homo sapiens, UniProt P08684); experiment: Drug level of the compound assessed as recombinant CYP3A4 (unknown origin)-mediated metabolite formation treated with budesonide by MS/MS analysis; details: recombinant enzyme; outline: as §1
T1 sequence (P08684 whole entry): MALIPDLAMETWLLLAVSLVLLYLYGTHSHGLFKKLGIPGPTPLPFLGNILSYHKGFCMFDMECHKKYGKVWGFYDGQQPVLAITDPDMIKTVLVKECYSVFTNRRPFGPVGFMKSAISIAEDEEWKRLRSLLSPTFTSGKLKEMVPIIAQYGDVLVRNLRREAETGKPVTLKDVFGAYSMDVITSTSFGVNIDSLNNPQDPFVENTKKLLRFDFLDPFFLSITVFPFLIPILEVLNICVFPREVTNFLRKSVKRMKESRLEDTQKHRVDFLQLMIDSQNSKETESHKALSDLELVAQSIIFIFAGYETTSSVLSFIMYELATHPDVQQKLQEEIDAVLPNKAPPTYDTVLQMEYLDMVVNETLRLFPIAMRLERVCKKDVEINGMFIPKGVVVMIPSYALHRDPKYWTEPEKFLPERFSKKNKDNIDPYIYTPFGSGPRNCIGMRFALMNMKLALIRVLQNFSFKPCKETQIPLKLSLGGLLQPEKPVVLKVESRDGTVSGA

[4] = target: T1, Cytochrome P450 3A4; experiment: Drug metabolism assessed as recombinant CYP3A4 (unknown origin)-mediated 6beta-hydroxy, 21-carboxy triamcinolone acetonide metabolite retention time by MS/MS analysis; details: recombinant enzyme; outline: as §1
[5] = target: T1, Cytochrome P450 3A4; experiment: Drug level of the compound assessed as recombinant CYP3A4 (unknown origin)-mediated metabolite formation treated with triamcinolone acetonide by MS/MS analysis; details: recombinant enzyme; outline: as §1
[6] = target: T1, Cytochrome P450 3A4; experiment: Drug metabolism assessed as recombinant CYP3A4 (unknown origin)-mediated delta6-flunisolide metabolite retention time by MS/MS analysis; details: recombinant enzyme; outline: as §1
[7] = target: T1, Cytochrome P450 3A4; experiment: Drug level of the compound assessed as recombinant CYP3A4 (unknown origin)-mediated metabolite formation treated with flunisolide by MS/MS analysis; details: recombinant enzyme; outline: as §1
[8] = target: T1, Cytochrome P450 3A4; experiment: Drug metabolism assessed as recombinant CYP3A4 (unknown origin)-mediated 21-carboxy flunisolide metabolite retention time by MS/MS analysis; details: recombinant enzyme; outline: as §1
[9] = target: T1, Cytochrome P450 3A4; experiment: Drug metabolism assessed as recombinant CYP3A4 (unknown origin)-mediated 21-carboxy triamcinolone acetonide metabolite retention time by MS/MS analysis; details: recombinant enzyme; outline: as §1
[10] = target: T1, Cytochrome P450 3A4; experiment: Drug metabolism assessed as recombinant CYP3A4 (unknown origin)-mediated 21-nortriamcincolone acetonide metabolite retention time by MS/MS analysis; details: recombinant enzyme; outline: as §1
[11] = target: T1, Cytochrome P450 3A4; experiment: Drug metabolism assessed as recombinant CYP3A4 (unknown origin)-mediated delta6-triamcinolone acetonide metabolite retention time by MS/MS analysis; details: recombinant enzyme; outline: as §1
[12] = target: T1, Cytochrome P450 3A4; experiment: Drug metabolism assessed as recombinant CYP3A4 (unknown origin)-mediated 17beta-carboxy fluticasone propionate metabolite retention time by MS/MS analysis; details: recombinant enzyme; outline: as §1
[13] = target: T1, Cytochrome P450 3A4; experiment: Drug level of the compound assessed as recombinant CYP3A4 (unknown origin)-mediated metabolite formation treated with fluticasone propionate by MS/MS analysis; details: recombinant enzyme; outline: as §1
[14] = target: T1, Cytochrome P450 3A4; experiment: Drug metabolism assessed as recombinant CYP3A4 (unknown origin)-mediated 6beta-hydroxy triamcinolone acetonide metabolite retention time by MS/MS analysis; details: recombinant enzyme; outline: as §1
[15] = target: T1, Cytochrome P450 3A4; experiment: Drug metabolism assessed as recombinant CYP3A4 (unknown origin)-mediated 16alpha-hydroxy prednisolone metabolite formation by MS/MS analysis; details: recombinant enzyme
[16] = target: CYP3A4 (Homo sapiens, UniProt P08684); experiment: Activity at recombinant CYP3A4 (unknown origin) assessed as half life at 1 uM by LC-MS analysis
Sequence of CYP3A4 (P08684 whole entry): as above
Outline: (§2)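 Recombinant P450 co-expressing P450 reductase and cytochrome b5, 10 pmol, with 1 μM substrate in 30 mM potassium phosphate (pH 7.4). Started with 1.3 mM NADPH at 37°C; no-NADPH negative controls. Samples at 0–20 min were quenched in cold acetonitrile with prednisolone internal standard and run by LC/MS, in triplicate. Parent/IS ratio vs time fitted to one-phase exponential decay; t1/2 = 0.69/kobs.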

[17] = target: CYP3A5 (Homo sapiens, UniProt P20815); experiment: Activity at recombinant CYP3A5 (unknown origin) assessed as half life at 1 uM by LC-MS analysis; outline: as §2
Sequence of CYP3A5 (P20815 whole entry): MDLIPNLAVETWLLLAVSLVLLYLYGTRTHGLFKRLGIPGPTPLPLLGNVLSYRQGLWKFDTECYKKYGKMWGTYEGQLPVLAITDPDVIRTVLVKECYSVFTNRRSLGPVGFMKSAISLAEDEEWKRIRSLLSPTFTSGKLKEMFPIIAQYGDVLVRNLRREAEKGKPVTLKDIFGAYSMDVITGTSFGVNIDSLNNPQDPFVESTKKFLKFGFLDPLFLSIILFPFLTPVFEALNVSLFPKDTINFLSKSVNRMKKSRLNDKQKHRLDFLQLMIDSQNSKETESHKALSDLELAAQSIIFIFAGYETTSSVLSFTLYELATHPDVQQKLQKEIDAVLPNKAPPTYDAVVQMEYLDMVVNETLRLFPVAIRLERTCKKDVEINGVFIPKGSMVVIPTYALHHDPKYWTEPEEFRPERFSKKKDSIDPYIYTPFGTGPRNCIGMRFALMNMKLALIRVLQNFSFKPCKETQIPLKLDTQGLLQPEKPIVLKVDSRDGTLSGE

[18] = target: CYP3A7 (Homo sapiens, UniProt P24462); experiment: Activity at recombinant CYP3A7 (unknown origin) assessed as half life at 1 uM by LC-MS analysis; outline: as §2
Sequence of CYP3A7 (P24462 whole entry): as the sequence (P24462 whole entry) above

[19] = target: T1, Cytochrome P450 3A4; experiment: Drug metabolism assessed as recombinant CYP3A4 (unknown origin)-mediated delta6-budesonide metabolite formation by MS/MS analysis; details: recombinant enzyme; outline: as §1
[20] = target: T1, Cytochrome P450 3A4; experiment: Drug metabolism assessed as recombinant CYP3A4 (unknown origin)-mediated 16alpha-hydroxy prednisolone metabolite formation by MS/MS analysis in presence of esterase inhibitor; details: recombinant enzyme
[21] = target: T1, Cytochrome P450 3A4; experiment: Drug metabolism assessed as recombinant CYP3A4 (unknown origin)-mediated 6beta-hydroxy budesonide metabolite formation by MS/MS analysis; details: recombinant enzyme; outline: as §1
[22] = target: T1, Cytochrome P450 3A4; experiment: Drug metabolism assessed as recombinant CYP3A4 (unknown origin)-mediated 23-hydroxy budesonide metabolite formation by MS/MS analysis; details: recombinant enzyme; outline: as §1
[23] = target: T1, Cytochrome P450 3A4; experiment: Drug metabolism assessed as recombinant CYP3A4 (unknown origin)-mediated keto-flunisolide metabolite retention time by MS/MS analysis; details: recombinant enzyme; outline: as §1

Sequence of Cytochrome P450 3A5 (P20815 whole entry): as the sequence (P20815 whole entry) above

For `CCC(O)C1O[C@@H]2C[C@H]3[C@@H]4CCC5=CC(=O)C=C[C@]5(C)[C@H]4[C@@H](O)C[C@]3(C)[C@]2(C(=O)CO)O1` (stereo not given in full), the Drug metabolism [1] was “metabolite_detected”, the Drug metabolism [2] was “metabolite_detected” and the Drug metabolism [3] was “metabolite_detected”.

`CC1(C)O[C@@H]2C[C@H]3[C@@H]4C[C@@H](O)C5=CC(=O)C=C[C@]5(C)[C@@]4(F)[C@@H](O)C[C@]3(C)[C@]2(C(=O)C(=O)O)O1` was tested, and the Retention_time [4] was 16.4 min and the Drug metabolism [5] was “metabolite_detected”.

In the case of `CC1(C)O[C@@H]2C[C@H]3[C@@H]4C=C(F)C5=CC(=O)C=C[C@]5(C)[C@H]4[C@@H](O)C[C@]3(C)[C@]2(C(=O)CO)O1`, the Retention_time [6] is reported as 20.6 min and the Drug metabolism [7] is reported as “metabolite_detected”.

For `CC1(C)O[C@@H]2C[C@H]3[C@@H]4CC(=O)C5=CC(=O)C=C[C@]5(C)[C@H]4[C@@H](O)C[C@]3(C)[C@]2(C(=O)CO)O1`, the Drug metabolism [7] was “metabolite_detected”.

`CC1(C)O[C@@H]2C[C@H]3[C@@H]4C[C@H](F)C5=CC(=O)C=C[C@]5(C)[C@H]4[C@@H](O)C[C@]3(C)[C@]2(C(=O)C(=O)O)O1` was tested, and the Retention_time [8] was 23.1 min and the Drug metabolism [7] was “metabolite_detected”.

In the case of `CC1(C)O[C@@H]2C[C@H]3[C@@H]4CCC5=CC(=O)C=C[C@]5(C)[C@@]4(F)[C@@H](O)C[C@]3(C)[C@]2(C(=O)C(=O)O)O1`, the Retention_time [9] is reported as 23.7 min and the Drug metabolism [5] is reported as “metabolite_detected”.

In the case of `CC1(C)O[C@@H]2C[C@H]3[C@@H]4CCC5=CC(=O)C=C[C@]5(C)[C@@]4(F)[C@@H](O)C[C@]3(C)[C@]2(C(=O)O)O1`, the Retention_time [10] is reported as 18.9 min and the Drug metabolism [5] is reported as “metabolite_detected”.

For `CC1(C)O[C@@H]2C[C@H]3[C@@H]4C=CC5=CC(=O)C=C[C@]5(C)[C@@]4(F)[C@@H](O)C[C@]3(C)[C@]2(C(=O)CO)O1`, the Retention_time [11] was 19.1 min and the Drug metabolism [5] was “metabolite_detected”.

For `CCC(=O)O[C@]1(C(=O)O)[C@H](C)C[C@H]2[C@@H]3C[C@H](F)C4=CC(=O)C=C[C@]4(C)[C@@]3(F)[C@@H](O)C[C@@]21C`, the Retention_time [12] was 19.7 min and the Drug metabolism [13] was “metabolite_detected”.

`C[C@]12C=CC(=O)C=C1CC[C@@H]1[C@@H]2[C@@H](O)C[C@@]2(C)[C@H]1C[C@@H](O)[C@]2(O)C(=O)CO` was tested, and the Drug metabolism [1] was “metabolite_detected”, the Drug metabolism [2] was “metabolite_detected” and the Drug metabolism [3] was “metabolite_detected”.

With `CC1(C)O[C@@H]2C[C@H]3[C@@H]4C[C@@H](O)C5=CC(=O)C=C[C@]5(C)[C@@]4(F)[C@@H](O)C[C@]3(C)[C@]2(C(=O)CO)O1` the Retention_time [14] was 14.9 min and the Drug metabolism [5] was “metabolite_detected”.

For `CCCC1O[C@@H]2C[C@H]3[C@@H]4C=CC5=CC(=O)C=C[C@]5(C)[C@H]4[C@@H](O)C[C@]3(C)[C@]2(C(=O)CO)O1` (stereo not given in full), the Drug metabolism [1] was “metabolite_detected”, the Drug metabolism [2] was “metabolite_detected” and the Drug metabolism [3] was “metabolite_detected”.

With `CCCC1O[C@@H]2C[C@H]3[C@@H]4C[C@@H](O)C5=CC(=O)C=C[C@]5(C)[C@H]4[C@@H](O)C[C@]3(C)[C@]2(C(=O)CO)O1` (stereo not given in full) the Drug metabolism [1] was “metabolite_detected”, the Drug metabolism [2] was “metabolite_detected” and the Drug metabolism [3] was “metabolite_detected”.

For `CCCC1O[C@@H]2C[C@H]3[C@@H]4CCC5=CC(=O)C=C[C@]5(C)[C@H]4[C@@H](O)C[C@]3(C)[C@]2(C(=O)CO)O1` (stereo not given in full) [BUDESONIDE], the Drug metabolism [15] was “metabolite_detected”, the half-life at 1 µM [16] was 11 min and the half-life at 1 µM [17] was 40 min. The half-life at 1 µM [18] was 71 min, the Drug metabolism [19] was “metabolite_detected” and the Drug metabolism [20] was “metabolite_not_detected”. The Drug metabolism [21] was “metabolite_detected” and the Drug metabolism [22] was “metabolite_detected”.

With `CC1(C)O[C@@H]2C[C@H]3[C@@H]4C[C@H](F)C5=CC(=O)C=C[C@]5(C)[C@H]4[C@@H](O)C[C@]3(C)[C@]2(C(=O)CO)O1` [FLUNISOLIDE] the half-life at 1 µM [16] was 16 min and the Retention_time [23] was 15.8 min.

`CCC(=O)O[C@]1(C(=O)SCF)[C@H](C)C[C@H]2[C@@H]3C[C@H](F)C4=CC(=O)C=C[C@]4(C)[C@@]3(F)[C@@H](O)C[C@@]21C` [FLUTICASONE PROPIONATE] showed a half-life at 1 µM [16] of 0.86 min, a half-life at 1 µM [17] of 16 min and a half-life at 1 µM [18] of 58 min.

In the case of `CC1(C)O[C@@H]2C[C@H]3[C@@H]4CCC5=CC(=O)C=C[C@]5(C)[C@@]4(F)[C@@H](O)C[C@]3(C)[C@]2(C(=O)CO)O1` [TRIAMCINOLONE ACETONIDE], the half-life at 1 µM [16] is reported as 12 min, the half-life at 1 µM [17] is reported as 130 min and the half-life at 1 µM [18] is reported as 213 min.
